Assay results of several laboratories.
Each line is one published result; the experiments were not run side by side.
FLT3: Receptor-type tyrosine-protein kinase FLT3 (FLT3, Homo sapiens, UniProt P36888)
FLT3 K663Q: Receptor-type tyrosine-protein kinase FLT3 (FLT3, Homo sapiens, UniProt P36888, K663Q)
FLT3 D835Y: Receptor-type tyrosine-protein kinase FLT3 (FLT3, Homo sapiens, UniProt P36888, D835Y)
FLT3 autoinhibited: Receptor-type tyrosine-protein kinase FLT3, autoinhibited (FLT3, Homo sapiens, UniProt P36888)
FLT3 N841I: Receptor-type tyrosine-protein kinase FLT3 (FLT3, Homo sapiens, UniProt P36888, N841I)

`Nc1ncnc2occ(-c3ccc(NC(=O)Nc4cc(C(F)(F)F)ccc4F)cc3)c12` gave a remaining signal of 0% (Receptor-type tyrosine-protein kinase FLT3 (FLT3, Homo sapiens, UniProt P36888, D835V); cell-free assay; inhibitor; 20 µM).
The remaining activity of `Cc1ccc(C(=O)Nc2ccc(CN3CCN(C)CC3)c(C(F)(F)F)c2)cc1C#Cc1cnc2cccnn12` is reported as 5% (Receptor-type tyrosine-protein kinase FLT3 (FLT3, Homo sapiens, UniProt P36888, R834Q); enzyme activity; inhibitor; 23.5 nM).
With `CN(C)C1CCN(CC#Cc2nn(C3CCCC3)c3nc(NCc4ccccc4)ncc23)C1` (stereo not drawn) the inhibition was 59% (FLT3; enzyme activity; inhibitor; FRET; 10 µM).
The remaining binding of `O=C(Nc1ccc(Oc2ccc(F)cc2)cc1)N1CCc2ncccc2[C@H]1c1ccc(F)cc1` is reported as 93% (Receptor-type tyrosine-protein kinase FLT3 (FLT3, Homo sapiens, UniProt P36888, F691L/ITD); cell-free assay; competition with immobilised ligand; 1 µM).
With `Cc1cnc(Nc2ccc(C(=O)N3CCC(N4CCCC4)CC3)cc2)nc1-c1cc2ccccc2s1` the remaining binding was 2.2% (FLT3 K663Q; binding; competition with immobilised ligand; 1 µM).
With `O=C(c1cc2cc(O)ccc2[nH]1)c1cc2cc(O)ccc2[nH]1` the remaining signal was 3.53% (FLT3; cell-free assay; 0.5 µM).
The remaining binding of `C[C@H]1CCN(c2nccc(-c3cnn4ncccc34)n2)C1` is reported as 98% (FLT3 K663Q; binding; 1 µM).
With `FC(F)(F)c1ccc2c(c1)nc(-c1cccnc1)n2C1CC1` the remaining binding was 100% (FLT3 K663Q; cell-free assay; competition with immobilised ligand; 1 µM).
With `Cc1cnn2ncc(-c3ccnc(N(C)C)n3)c2c1` the remaining binding was 81% (FLT3 D835Y; binding; 1 µM).
`O=C(NCCCC1CCCCC1)c1ccc(CNC(=O)c2cnn(-c3ccccc3)c2C(F)(F)F)cc1` has a remaining binding of 100% (FLT3 autoinhibited; cell-free assay; competition with immobilised ligand; 0.1 µM).
`c1cnn2ncc(-c3ccnc(N4CCC45COC5)n3)c2c1` gave a remaining binding of 100% (FLT3 K663Q; binding; 1 µM).
With `CC1=C(C#N)[C@@H](c2ccc3[nH]nc(C)c3c2)C(C#N)=C(c2ccc(Cl)cc2)N1` the remaining binding was 100% (Receptor-type tyrosine-protein kinase FLT3 (FLT3, Homo sapiens, UniProt P36888, D835H); cell-free assay; competition with immobilised ligand; 1 µM).
For `Fc1cccc(-n2cnc3c(NCc4nc5c(F)c(F)ccc5[nH]4)nc(N4CCOCC4)nc32)c1`, the binding vs control was 41% (FLT3 D835Y; binding; competition with immobilised ligand; 10 µM).
`N[C@H]1CCN(c2nccc(-c3cnn4ncccc34)n2)C1` has a remaining binding of 97% (FLT3 D835Y; binding; 1 µM).
`O=C1CCc2cc(Nc3cc(OC4CCOCC4)c([N+](=O)[O-])cc3Cl)ccc2N1` has a remaining binding of 100% (Receptor-type tyrosine-protein kinase FLT3 (FLT3, Homo sapiens, UniProt P36888, ITD); cell-free assay; competition with immobilised ligand; 1 µM).
`CN(CCCC(F)(F)F)c1nccc(-c2cnn3ncccc23)n1` gave a remaining binding of 100% (FLT3 N841I; binding; 1 µM).
`COc1cc2ncnc(Nc3ccc(F)c(Cl)c3)c2cc1OCCCN1CCOCC1` gave a remaining signal of 56.5% (FLT3; cell-free assay; 0.5 µM).
`CN([C@@H]1CCc2c(CC(=O)O)c3cc(S(C)(=O)=O)ccc3n2C1)S(=O)(=O)c1ccc(F)cc1` has a remaining binding of 100% (FLT3 N841I; cell-free assay; competition with immobilised ligand; 1 µM).
The remaining binding of `O=C(NCCCN1CCOCC1)c1ccc(Nc2nccc(-c3cc4ccccc4s3)n2)cc1` is reported as 67% (FLT3 autoinhibited; binding; competition with immobilised ligand; 1 µM).
With `C[C@H](c1ccnc(Nc2nc3ccc(-c4cc(N(C)C)ncn4)cc3[nH]2)c1)N1CCN(C(=O)CC(F)(F)F)CC1` the remaining binding was 67% (FLT3; cell-free assay; competition with immobilised ligand; 0.1 µM).
With `Cc1[nH]c(/C=C2\C(=O)Nc3ccc(F)cc32)c(C)c1C(=O)N[C@H]1CCN(C(=O)N(C)C)C1` the remaining activity was 3% (FLT3; enzyme activity; inhibitor; 0.1 µM).
